SMILES strings stand for the structures. About 500 (0.14%) of roughly 370,000 compounds were called active. The list comes from a sample in which actives are over-represented; it also holds similar structures and randomly drawn compounds. A number with no mark means an inactive call.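 The calls were made as follows: active = inhibition above the mean of compounds falling within the control limits plus 3 SD of them (cut at about 14% in these data); inactive = the rest.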

Chain of Fibrinogen beta chain (Homo sapiens) (P02675 whole entry, looked up): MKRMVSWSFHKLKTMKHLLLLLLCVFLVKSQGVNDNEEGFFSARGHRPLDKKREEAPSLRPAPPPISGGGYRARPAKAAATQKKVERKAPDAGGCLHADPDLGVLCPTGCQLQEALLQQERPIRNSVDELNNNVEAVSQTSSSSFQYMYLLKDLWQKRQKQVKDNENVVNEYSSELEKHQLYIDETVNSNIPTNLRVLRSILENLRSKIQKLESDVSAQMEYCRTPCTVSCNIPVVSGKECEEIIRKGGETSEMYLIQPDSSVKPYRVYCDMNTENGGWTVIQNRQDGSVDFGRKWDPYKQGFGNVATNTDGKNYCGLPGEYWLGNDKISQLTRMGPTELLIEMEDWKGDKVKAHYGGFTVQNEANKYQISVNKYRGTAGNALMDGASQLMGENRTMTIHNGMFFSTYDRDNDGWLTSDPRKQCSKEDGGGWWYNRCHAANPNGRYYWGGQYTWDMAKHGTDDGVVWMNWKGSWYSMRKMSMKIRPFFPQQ

This assay addresses Fibrinogen beta chain (Homo sapiens) (UniProt P02675). In words: small molecules displacing Tn7 from DD(E) complex – biochemical, fluorescence polarization, human fibrin, Tn7 probe, primary screen (AID 720508).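 Also: 0% = plate median of compound wells and 100% = 10 µM Aha-Tn7 peptide.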 The conditions noted are these: FP displacement of FITC-Tn7 peptide from fibrin DD(E); at 8.3 µM; hits give high values; 0% = median of compound wells per plate. A digest of the protocol:
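Also added: labelled Tn7 tracer, 0.1 µM; Assay system: human fibrin DD(E) protein; Amount: 2 µM fibrin DD(E); Schedule: 10 min compound pre-incubation, 3 h probe incubation at room temperature; Repeats: one replicate per compound; Read-out basis: percent inhibition; Measured by: fluorescence polarization of the labelled Tn7 tracer.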
For orientation: In fluorescence polarisation assays a small probe gives low polarisation when free and higher when bound to something large.
A word on the inhibition: it is the relative decrease from the control value, in per cent. Regarding `COc1ccc(S(=O)(=O)N2CCN(C(C)C(=O)Nc3ccc(C(C)C)cc3)CC2)cc1` (stereo not given), the inhibition is 2.11%.

In the case of `CC1CC1C(=O)OCC(=O)c1c(N)n(C)c(=O)n(C)c1=O` (stereo not given), the inhibition is -2.99%.

For `CCCCOC(=O)NCN1C(=O)C2C3C=CC(C3)C2C1=O` (stereo not given), the inhibition is 12.4%.

Take `O=S1(=O)c2c(cccc2N2CC[C@H](O)C2)O[C@@H]2CCN1C2`: the inhibition was 4.53%.

As for `COc1cccc(N2CC(NS(=O)(=O)c3cccs3)CC2=O)c1` (stereo not given), the inhibition was 15.4% (active).

As to `COCCn1c(N)c(NCc2ccccc2)c(=O)[nH]c1=O`, the inhibition was 8.37%.

For `CC(Sc1ccc(S(=O)(=O)N2CCN(C)CC2)cn1)C(=O)NC1CCCC(C)C1C` (stereo not given), the inhibition is 4.47%.

On to `COC(=O)c1sccc1NC(=O)CSc1ccccc1NS(=O)(=O)c1cc(Cl)ccc1Cl`, for which the inhibition was 0.88%.

Take `O=C(NNS(=O)(=O)c1ccc(F)cc1)c1ccc([N+](=O)[O-])cc1Cl`: the inhibition is 1.43%.

As to `CC(C)c1nnc(NC(=O)CCC(=O)N2CCN(c3cccc(Cl)c3)CC2)s1`, the inhibition was 3.33%.

As to `CCCCNC(=O)C[C@@H]1C[C@@]2(C(=O)OCC)CCC=C2N(Cc2cccc3ccccc23)C1=O`, the inhibition is -3.28%.

Regarding `Cc1ccc(S(=O)(=O)c2c[nH]c3ccc(Cl)cc3c2=O)cc1`, the inhibition was -0.42%.

`O=C(OCC(=O)N1CCN(C(=O)c2ccco2)CC1)c1ccccc1Cc1ccccc1`: the inhibition is -2.57%.

Regarding `COc1ccccc1-c1sc2ccccc2c1C#CC1(O)CCCCC1`, the inhibition was 1.77%.

Consider `CSCCNC(=O)c1ccc2nc(Cc3ccccc3F)oc2c1`, for which the inhibition is -0.81%.

As to `COCCNC(=O)CSc1nc2c(n1-c1ccccc1)CCCC2`, the inhibition is -3.74%.

For `COC(=O)CNc1nc(Cl)nc(N2CCC(C)CC2)n1`, the inhibition is 7.41%.

Consider `COc1ccc(S(=O)(=O)N2CCOCC2)cc1NC(=O)CSc1nnc(NC2CC2)s1`, for which the inhibition was -0.34%.

Regarding `CCN(CC)CCCC(C)n1c2nc(=O)[nH]c(=O)c-2nc2cc(Cl)ccc21` (stereo not given), the inhibition is -7.28%.

Turning to `O=C(Cn1cnc2ccccc2c1=O)Nc1cccc(S(=O)(=O)N2CCCCC2)c1`, the inhibition is -0.43%.

Turning to `Cc1nnc(SCC(=O)Nc2ncc3c(n2)CC(C)(C)CC3=O)s1`, the inhibition was 3.19%.

Regarding `CCOc1ccc(NC(=O)CCS(=O)(=O)c2ccc3c(c2)CCCN3C(=O)CC)cc1`, the inhibition was -5.9%.

With `COc1ccc(-c2nc(CCNC(=O)c3ccc(Br)o3)cs2)cc1`, the inhibition was 16.8% (active).

As to `CCOC(=O)c1ccc(NC(=O)c2c(NCc3ccccc3)[nH]c(=O)[nH]c2=O)cc1`, the inhibition was 1.03%.

For the compound `COCCCNC(=O)Cc1ccc(-n2c(C)nc3cccnc32)cc1`, the inhibition was 1.6%.

Regarding `Cc1nn(C(C)(C)C)c(OC(=O)CC(C)C)c1S(=O)(=O)c1ccccc1`, the inhibition is 1.04%.

For the compound `O=C(Nc1ccc2c(c1)OCO2)c1sc2cc(Cl)ccc2c1Cl`, the inhibition is 6.59%.

Take `Cn1c(=O)[nH]c(=O)c2c1nc(CN1CCN(c3ccccc3F)CC1)n2CCc1ccccc1`: the inhibition was 6.89%.

For `S=C(NC1CCCCC1)NN1CCOCC1`, the inhibition is 4.52%.

For the compound `O=C(/C=C/c1ccc([N+](=O)[O-])cc1)NCCSCc1ccco1`, the inhibition is 1.56%.

For `O=C(c1ccc(OC2CCN(C(=O)c3cccnc3)CC2)cc1)N1CCCCCC1`, the inhibition was 3.65%.

On to `COc1ccc(S(=O)(=O)c2c[nH]c(=S)[nH]c2=O)cc1Cl`, for which the inhibition was 14.8% (active).

Regarding `OCC1(Cc2ccccc2C(F)(F)F)CCN(Cc2ccncc2)CC1`, the inhibition is -3.68%.

In the case of `O=C(NC1CCCCN(Cc2cccc(C(F)(F)F)c2)C1=O)c1ccccc1I` (stereo not given), the inhibition is 2.66%.

As for `O=C(c1c(Cl)cccc1Cl)N1CCN(c2cccc3[nH]ccc23)CC1`, the inhibition is 2.06%.

For `CC(C)(C)c1cc(CN2CCN(CCC#N)CC2)cc(C(C)(C)C)c1O`, the inhibition is 13.8% (active).

In the case of `O=C(NCc1ccc(F)cc1F)[C@@H]1CCCN1C(=O)[C@@H]1CCCN1C(=O)c1cccc(Cl)c1`, the inhibition is -9.38%.

As for `CCc1nc2c(OCc3ccc(F)c(F)c3)cccn2c1N(C)C(=O)c1ccco1`, the inhibition was 7.1%.

`CC(=O)c1ccc(NC(=O)CCNS(=O)(=O)c2cc(Br)cnc2N)cc1`: the inhibition is 1.85%.

Turning to `NC1=NC(=O)C(Cc2cccc(Cl)c2)S1` (stereo not given), the inhibition was 2.82%.

On to `CCC(C(=O)OC)n1cnc2c(oc3ccccc32)c1=O` (stereo not given), for which the inhibition was 6.68%.

As for `CN1C(=O)c2cccc3c(N)ccc(c23)C1=O`, the inhibition was 24.4% (active).

As to `Cc1ccc(S(=O)(=O)N2CCC(C(=O)NCCC3=CCCCC3)CC2)cc1C`, the inhibition was 0.25%.

As for `Cc1ccc(C)c(NS(=O)(=O)c2c(C)[nH]c(C)c2C(=O)N2CCCCC2)c1`, the inhibition was -9.23%.

As for `C[N+]1(CCNC(=O)/C=N/O)CCCCC1`, the inhibition is 1.46%.

`Cc1cc(C(=O)COc2ccc(Br)cc2F)c(C)n1C1CC1`: the inhibition was 1.64%.

Consider `CC(C)NC(=O)C1(C)CCCCN1Cc1cccc(C(F)(F)F)c1` (stereo not given), for which the inhibition is 1.37%.

For `O=C(COC(=O)c1ccc([N+](=O)[O-])cc1Cl)NC(=O)c1ccccc1`, the inhibition is 17.7% (active).

On to `OC(c1nc2ccc(F)cc2[nH]1)C(O)c1nc2ccc(F)cc2[nH]1` (stereo not given), for which the inhibition is -4.03%.

On to `COc1ccc(NC2CC(=O)N(C)C2=O)cc1` (stereo not given), for which the inhibition is 0.3%.

Turning to `Cc1ccc(OCc2nc(C#N)c(N3CCCC3)o2)cc1`, the inhibition was 0.61%.

`CC(C)(C)c1ccccc1NC(=O)CN1C(=O)NC2(CCCC2)C1=O`: the inhibition is -0.76%.

As to `N#Cc1cccc(CN2CCC(=O)N(CCO)CC2)c1`, the inhibition was 7.16%.

Regarding `CC(=O)CC(CC(=O)NC1CCCCC1)c1ccccc1` (stereo not given), the inhibition is 4.93%.

In the case of `CC12CCC(C(=O)N(CCC#N)CCC#N)(CC1=O)C2(C)C` (stereo not given), the inhibition is 1.78%.

As to `O=[N+]([O-])/C=C/c1ccc2c(ccn2Cc2ccccc2)c1`, the inhibition was 0.19%.

On to `CC(=O)Nc1ccc(CN2CCN(Cc3ccc(F)c(F)c3)C(CCO)C2)cc1` (stereo not given), for which the inhibition is 0.97%.

Regarding `O=C(Cn1cnc2ccccc2c1=O)NNC(=O)c1ccccc1F`, the inhibition was -3.62%.

As to `Cc1cc(C)n2c(Nc3c(C)cccc3C)c(CCc3ccccc3)nc2n1`, the inhibition is 10.1%.

As for `Cc1cc(=O)[nH]c2nnnn12`, the inhibition is -1.23%.
